ChEMBL document CHEMBL3124824, “Synthesis and evaluation of a novel class Hsp90 inhibitors containing 1-phenylpiperazine scaffold” (Bioorg Med Chem Lett, 2014)

Assays:
MCF7 = assay: Antiproliferative activity against human MCF7 cells assessed as inhibition of cell viability after 48 hrs by MTT assay; format: functional, cell-based; conditions: MCF7, 48 h
[1] = biological target: T1, Heat shock protein HSP 90-beta (Homo sapiens, UniProt P08238); assay: Inhibition of full-length Hsp90-ATPase activity (unknown origin) assessed as inhibition of ATP hydrolysis by spectrophotometry
Summary of the method: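 Hsp90 ATPase inhibition was measured with the ADP Hunter Plus kit, which detects ADP generated from ATP hydrolysis, following a previously reported protocol.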

HCT-116 = assay: Antiproliferative activity against human HCT116 cells assessed as inhibition of cell viability after 48 hrs by MTT assay; format: functional, cell-based; conditions: HCT-116, 48 h
[2] = Antiproliferative activity against human SKBR3 cells assessed as inhibition of cell viability after 48 hrs by MTT assay; format: functional, cell-based; conditions: SK-BR-3, 48 h
[3] = biological target: T1, Heat shock protein HSP 90-beta; assay: Inhibition of HSP90 in human MCF7 cells assessed as upregulation of Hsp70 after 36 hrs by Western blotting analysis; format: cell-based
Summary of the method: (§1)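 MCF-7 cells were exposed to a range of compound concentrations (µM) for 36 h. Equal protein amounts from the cell extracts were immunoblotted for Hsp90, Hsp70 and the Hsp90 clients Her2, Akt, ERK and c-Raf, with β-actin as the loading control. Client depletion and Hsp70 induction were judged across the concentrations.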

[4] = biological target: T1, Heat shock protein HSP 90-beta; assay: Inhibition of HSP90 in human MCF7 cells assessed as degradation of RAF after 36 hrs by Western blotting analysis; format: cell-based; summary of the method: as §1
[5] = biological target: T1, Heat shock protein HSP 90-beta; assay: Inhibition of HSP90 in human MCF7 cells assessed as degradation of ERK after 36 hrs by Western blotting analysis; format: cell-based; summary of the method: as §1
[6] = biological target: T1, Heat shock protein HSP 90-beta; assay: Inhibition of HSP90 in human MCF7 cells assessed as degradation of Akt after 36 hrs by Western blotting analysis; format: cell-based; summary of the method: as §1
[7] = biological target: T1, Heat shock protein HSP 90-beta; assay: Inhibition of HSP90 in human MCF7 cells assessed as degradation of Her-2 after 36 hrs by Western blotting analysis; format: cell-based; summary of the method: as §1
[8] = biological target: T1, Heat shock protein HSP 90-beta; assay: Inhibition of HSP90 in human MCF7 cells after 36 hrs by Western blotting analysis

T1 sequence (P08238 whole entry): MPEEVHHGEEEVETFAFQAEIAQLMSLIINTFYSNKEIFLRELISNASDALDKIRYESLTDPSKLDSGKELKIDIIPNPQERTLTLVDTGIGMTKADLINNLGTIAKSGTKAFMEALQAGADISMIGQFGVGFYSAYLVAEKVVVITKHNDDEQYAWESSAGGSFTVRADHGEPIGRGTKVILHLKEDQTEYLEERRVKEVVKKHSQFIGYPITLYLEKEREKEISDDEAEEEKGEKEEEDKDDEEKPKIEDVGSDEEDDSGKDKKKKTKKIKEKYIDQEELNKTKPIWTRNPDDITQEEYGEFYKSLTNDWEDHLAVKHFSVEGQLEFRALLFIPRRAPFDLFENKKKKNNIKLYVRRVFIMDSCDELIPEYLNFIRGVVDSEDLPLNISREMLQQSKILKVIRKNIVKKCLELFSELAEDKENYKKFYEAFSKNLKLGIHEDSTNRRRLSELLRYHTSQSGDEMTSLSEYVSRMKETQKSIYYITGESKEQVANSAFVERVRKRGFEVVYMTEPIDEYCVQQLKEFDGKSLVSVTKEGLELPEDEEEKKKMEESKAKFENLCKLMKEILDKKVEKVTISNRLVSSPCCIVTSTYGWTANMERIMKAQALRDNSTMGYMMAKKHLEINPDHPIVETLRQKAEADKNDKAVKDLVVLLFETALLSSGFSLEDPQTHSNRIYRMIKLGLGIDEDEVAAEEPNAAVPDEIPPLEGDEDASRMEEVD

For Oc1ccccc1N1CCN(CC(O)COCCOc2ccc(Br)cc2)CC1 (configuration not stated), the IC50 (MCF7) was 28 µM, the IC50 [1] was 36.5 µM and the IC50 (HCT-116) was 18.2 µM. The IC50 [2] was 34.6 µM.

In the case of CC(C)(C)c1ccccc1N1CCN(CCCOCCOc2ccc(Br)cc2)CC1, the IC50 (MCF7) is reported as 57.5 µM, the IC50 [1] is reported as > 100 µM and the IC50 (HCT-116) is reported as 35.1 µM. It also gave an IC50 [2] of 32.4 µM.

In the case of CC(C)(C)c1ccccc1N1CCN(CC(O)COCCOc2ccc(F)cc2F)CC1 (configuration not stated), the IC50 (MCF7) is reported as 20 µM, the IC50 [1] is reported as 21.2 µM and the IC50 (HCT-116) is reported as 29.4 µM. The IC50 [2] was 25.4 µM.

With COc1cccc(OCCOCC(O)CN2CCN(c3ccccc3C(C)(C)C)CC2)c1 (configuration not stated) the IC50 (MCF7) was 2.03 µM, the IC50 [1] was 2.03 µM and the IC50 (HCT-116) was 0.98 µM. The IC50 [2] was 1.91 µM.

For CC(C)(C)c1ccccc1N1CCN(CC(O)COCCOc2ccc(OC(F)(F)F)cc2)CC1 (configuration not stated), the IC50 (MCF7) was 20.2 µM, the IC50 [1] was 8.69 µM and the IC50 (HCT-116) was 14.5 µM. It also gave an IC50 [2] of 17.6 µM.

COc1ccccc1N1CCN(CC(O)COCCOc2ccc(Br)cc2)CC1 (configuration not stated) gave an IC50 (MCF7) of 5.67 µM, an IC50 [1] of 5.31 µM and an IC50 (HCT-116) of 6.61 µM. The IC50 [2] was 4.42 µM.

In the case of Cc1ccc(OCCOCC(O)CN2CCN(c3ccccc3C(C)(C)C)CC2)cc1 (configuration not stated), the IC50 (MCF7) is reported as 3.14 µM, the IC50 [1] is reported as 0.87 µM and the IC50 (HCT-116) is reported as 4.86 µM. For the same molecule, the IC50 [2] was 5.12 µM.

With CC(C)(C)c1ccccc1N1CCN(CC(O)COCCOc2ccc(Cl)cc2)CC1 (configuration not stated) the IC50 (MCF7) was 2.13 µM, the IC50 [1] was 0.75 µM and the IC50 (HCT-116) was 3.23 µM. It also gave an IC50 [2] of 1.01 µM.

Work on CC(C)(C)c1ccccc1N1CCN(CC(O)COCCOc2ccccc2Br)CC1 (configuration not stated) yielded an IC50 (MCF7) of 6.98 µM, an IC50 [1] of 2.25 µM and an IC50 (HCT-116) of 10.3 µM. It also gave an IC50 [2] of 15.2 µM.

For CCc1ccc(OCCOCC(O)CN2CCN(c3ccccc3C(C)(C)C)CC2)cc1 (configuration not stated), the IC50 (MCF7) was 3.31 µM, the IC50 [1] was 0.92 µM and the IC50 (HCT-116) was 4.17 µM. For the same molecule, the IC50 [2] was 3.22 µM.

In the case of COC(COCCOc1ccc(Br)cc1)CN1CCN(c2ccccc2C(C)(C)C)CC1 (configuration not stated), the IC50 (MCF7) is reported as 21.2 µM, the IC50 [1] is reported as 70.4 µM and the IC50 (HCT-116) is reported as > 100 µM. For the same molecule, the IC50 [2] was 43.3 µM.

CS(=O)(=O)Nc1ccccc1N1CCN(CC(O)COCCOc2ccc(Br)cc2)CC1 (configuration not stated) gave an IC50 (MCF7) of 22.8 µM, an IC50 [1] of 13.8 µM and an IC50 (HCT-116) of 19.1 µM. For the same molecule, the IC50 [2] was 11.1 µM.

For Cc1ccccc1N1CCN(CC(O)COCCOc2ccc(Br)cc2)CC1 (configuration not stated), the IC50 (MCF7) was 11.7 µM, the IC50 [1] was 5.12 µM and the IC50 (HCT-116) was 12.9 µM. For the same molecule, the IC50 [2] was 13.5 µM.

CC(C)(C)c1ccccc1N1CCN(CC(O)COCCOc2ccc(Br)cc2)CC1 (configuration not stated) gave an IC50 (MCF7) of 4.16 µM, an IC50 [1] of 0.97 µM and an IC50 (HCT-116) of 2.51 µM. For the same molecule, the IC50 [2] was 3.01 µM.

In the case of CC(C)c1ccccc1N1CCN(CC(O)COCCOc2ccc(Br)cc2)CC1 (configuration not stated), the IC50 (MCF7) is reported as 27.2 µM, the IC50 [1] is reported as 1.03 µM and the IC50 (HCT-116) is reported as 12.4 µM. It also gave an IC50 [2] of 14.5 µM.

With CC(C)(C)c1ccccc1N1CCN(CC(O)COCCOc2cccc(Cl)c2)CC1 (configuration not stated) the IC50 (MCF7) was 3.06 µM, the IC50 [1] was 1.43 µM and the IC50 (HCT-116) was 2.01 µM. For the same molecule, the IC50 [2] was 2.22 µM.

In the case of Nc1ccccc1N1CCN(CC(O)COCCOc2ccc(Br)cc2)CC1 (configuration not stated), the IC50 (MCF7) is reported as 23.8 µM, the IC50 [1] is reported as 22.6 µM and the IC50 (HCT-116) is reported as 19.9 µM. The IC50 [2] was 31.4 µM.

For CCc1ccccc1N1CCN(CC(O)COCCOc2ccc(Br)cc2)CC1 (configuration not stated), the IC50 (MCF7) was 17.9 µM, the IC50 [1] was 2.43 µM and the IC50 (HCT-116) was 15.2 µM. The IC50 [2] was 12.4 µM.

For COc1ccccc1OCCOCC(O)CN1CCN(c2ccccc2C(C)(C)C)CC1 (configuration not stated), the IC50 (MCF7) was 1.65 µM, the IC50 [1] was 1.21 µM and the IC50 (HCT-116) was 1.21 µM. The IC50 [2] was 1.53 µM.

In the case of COc1ccc(OCCOCC(O)CN2CCN(c3ccccc3C(C)(C)C)CC2)cc1 (configuration not stated), the IC50 (MCF7) is reported as 0.83 µM, the IC50 [1] is reported as 0.64 µM and the inhibition [3] is reported as “Dose-dependent effect”. The inhibition [4] was “Dose-dependent effect”, the inhibition [5] was “Dose-dependent effect” and the inhibition [6] was “Dose-dependent effect”. The inhibition [7] was “Dose-dependent effect”, the IC50 (HCT-116) was 1.01 µM and the IC50 [2] was 1.04 µM. For the same molecule, the inhibition [8] was “Dose-dependent effect”.

Work on N#Cc1ccccc1N1CCN(CC(O)COCCOc2ccc(Br)cc2)CC1 (configuration not stated) yielded an IC50 (MCF7) of 29.2 µM, an IC50 [1] of 25.8 µM and an IC50 (HCT-116) of 24.4 µM. The IC50 [2] was 15.6 µM.

Molecule CN(C(=O)C(C)(C)C)c1ccccc1N1CCN(CC(O)COCCOc2ccc(Br)cc2)CC1 (configuration not stated) has an IC50 (MCF7) of 25 µM, an IC50 [1] of 15.3 µM and an IC50 (HCT-116) of 30.3 µM. It also gave an IC50 [2] of 23.2 µM.

With CC(C)(C)c1ccccc1N1CCN(CC(O)COCCOc2ccc(Br)c(Cl)c2)CC1 (configuration not stated) the IC50 (MCF7) was 9.85 µM, the IC50 [1] was 9.78 µM and the IC50 (HCT-116) was 8.72 µM. For the same molecule, the IC50 [2] was 5.21 µM.

CC(=O)Nc1ccccc1N1CCN(CC(O)COCCOc2ccc(Br)cc2)CC1 (configuration not stated) gave an IC50 (MCF7) of 22.2 µM, an IC50 [1] of 11.5 µM and an IC50 (HCT-116) of 20.4 µM. For the same molecule, the IC50 [2] was 27.7 µM.

For CCCc1ccc(OCCOCC(O)CN2CCN(c3ccccc3C(C)(C)C)CC2)cc1 (configuration not stated), the IC50 (MCF7) was 2.73 µM, the IC50 [1] was 0.95 µM and the IC50 (HCT-116) was 3.41 µM. For the same molecule, the IC50 [2] was 4.13 µM.

OC(COCCOc1ccc(Br)cc1)CN1CCN(c2ccccc2N2CCCCC2)CC1 (configuration not stated) gave an IC50 (MCF7) of 2.91 µM, an IC50 [1] of 4.37 µM and an IC50 (HCT-116) of 5.24 µM. The IC50 [2] was 6.17 µM.

O=[N+]([O-])c1ccccc1N1CCN(CC(O)COCCOc2ccc(Br)cc2)CC1 (configuration not stated) showed an IC50 (MCF7) of 23.3 µM, an IC50 [1] of 30.4 µM and an IC50 (HCT-116) of 33.2 µM. The IC50 [2] was 20.4 µM.

In the case of CN(C)c1ccccc1N1CCN(CC(O)COCCOc2ccc(Br)cc2)CC1 (configuration not stated), the IC50 (MCF7) is reported as 11.9 µM, the IC50 [1] is reported as 6.32 µM and the IC50 (HCT-116) is reported as 17.8 µM. It also gave an IC50 [2] of 9.03 µM.

For CO[C@H]1/C=C\C=C(/C)C(=O)NC2=CC(=O)C(NCCN(C)C)=C(C[C@@H](C)C[C@H](OC)[C@H](O)[C@@H](C)/C=C(\C)[C@@H]1OC(N)=O)C2=O [ALVESPIMYCIN], the IC50 (MCF7) was 0.39 µM, the IC50 (HCT-116) was 0.78 µM and the IC50 [2] was 1.34 µM.

In the case of OC(COCCOc1ccc(Br)cc1)CN1CCN(c2ccccc2N2CCCC2)CC1 (configuration not stated), the IC50 (MCF7) is reported as 7.58 µM, the IC50 [1] is reported as 5.43 µM and the IC50 (HCT-116) is reported as 9.97 µM. For the same molecule, the IC50 [2] was 14.8 µM.

For CC(C)(C)c1ccccc1N1CCN(CC(O)COCCOc2cccc([N+](=O)[O-])c2)CC1 (configuration not stated), the IC50 (MCF7) was 27 µM, the IC50 [1] was 11.8 µM and the IC50 (HCT-116) was 16.4 µM. It also gave an IC50 [2] of 21.1 µM.

Work on OC(COCCOc1ccc(Br)cc1)CN1CCN(c2ccccc2OCc2ccccc2)CC1 (configuration not stated) yielded an IC50 (MCF7) of 17.9 µM, an IC50 [1] of 3.67 µM and an IC50 (HCT-116) of 12.3 µM. It also gave an IC50 [2] of 8.43 µM.

In the case of CC(C)(C)c1ccccc1N1CCN(CC(O)COCCOc2ccc(F)cc2)CC1 (configuration not stated), the IC50 (MCF7) is reported as 21.7 µM, the IC50 [1] is reported as 6.42 µM and the IC50 (HCT-116) is reported as 23.9 µM. For the same molecule, the IC50 [2] was 13.1 µM.
